# Screening results (PubChem)
# DNMT1 block = human DNMT1 methyltransferase inhibitors, primary screen, biochemical, molecular beacon, fluorescence, HinP1I cleavage, uHTS. inhibition (reported as % activation of signal), % at 10 µM. actives 0.83% (n = 360,000). AID 588458, 2011; in the data active = inhibition above about 50%
# LMPTP inh = LMPTP phosphatase inhibitors, primary screen, biochemical, fluorescence intensity, uHTS; Low molecular weight phosphotyrosine protein phosphatase (Homo sapiens), P24666; recombinant LMPTP-A, OMFP fluorogenic substrate; inhibition, % at 20 µM; actives 0.22% (n = 360,000); AID 651560, 2012;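 active = compounds that cut the enzyme signal by at least half of the control window in the single-dose screen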;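 note: plate controls were DMSO wells with enzyme plus substrate for no effect and substrate without enzyme for full effect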
# Target sequence (P24666 whole entry, looked up): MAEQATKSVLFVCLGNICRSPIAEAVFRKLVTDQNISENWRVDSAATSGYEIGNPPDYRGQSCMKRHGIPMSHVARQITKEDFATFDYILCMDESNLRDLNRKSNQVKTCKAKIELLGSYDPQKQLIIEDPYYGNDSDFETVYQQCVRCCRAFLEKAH
#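 Material: LMPTP-A; amount: 0.625 nM enzyme; doses: single 20 µM dose; times: reaction 50 min, room temperature, dark; technique: fluorescence intensity of OMFP turnover product; benchmarks: no-enzyme and uninhibited controls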
# NadD inh = inhibitors of S. aureus NadD, primary screen, biochemical, colorimetric, uHTS | purified NadD enzyme, colorimetric absorbance read-out | inhibition, % at 20 µM | actives 0.78% (n = 360,000); in the data active = inhibition above about 26%
# SUMO1 PPI mod = modulators of SUMO1 protein-protein interactions, primary screen, biochemical, uHTS; inhibition, % at 20 µM; AID 602429, 2012; SUMO1 binding to a labelled peptide, TR-FRET, 1 h; actives 0.33% (n = 360,000); in the data active = inhibition above about 37%
# Target sequence (P63165 whole entry, looked up): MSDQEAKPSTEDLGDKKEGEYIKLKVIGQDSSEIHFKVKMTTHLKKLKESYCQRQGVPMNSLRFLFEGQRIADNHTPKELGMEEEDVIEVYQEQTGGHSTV
# Scp1 inh = Scp-1 phosphatase inhibitors, primary screen, biochemical, colorimetric, uHTS; Carboxy-terminal domain RNA polymerase II polypeptide A small phosphatase 1 (Homo …; actives 0.88% (n = 340,000); inhibition, % at 20 µM; Recombinant Scp1, phosphopeptide, malachite green phosphate absorbance;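 active = inhibition above about 50% at 20 µM, limit read from the data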;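 note: plate controls were DMSO wells with enzyme for no effect and wells lacking enzyme for full effect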
# Target sequence (Q9GZU7 76-261 limits assumed): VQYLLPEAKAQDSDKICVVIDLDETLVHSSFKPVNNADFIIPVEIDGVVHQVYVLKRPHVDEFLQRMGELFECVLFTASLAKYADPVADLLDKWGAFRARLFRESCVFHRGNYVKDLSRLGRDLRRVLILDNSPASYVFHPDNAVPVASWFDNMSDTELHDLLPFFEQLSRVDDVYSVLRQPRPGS
#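 Incubation: 45 min enzyme reaction at room temperature / System: truncated SCP-1 phosphatase (76-261aa) / Reagent: Phospho 17-mer peptide substrate / Buffer or medium: Acidic Tris acetate buffer with magnesium and detergent / Signal: absorbance at 630 nm / Doses: one concentration, 20 µM, with 1.0% DMSO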
# STEP inh = STEP phosphatase inhibitors, primary screen, biochemical, fluorescence intensity, uHTS | actives 0.25% (n = 360,000) | AID 588621, 2011 | Tyrosine-protein phosphatase non-receptor type 5 (Homo sapiens), P54829 | recombinant STEP, OMFP fluorogenic substrate | inhibition, % at 20 µM;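 active = inhibition at 20 µM, scaled per plate between control wells, above about 37%, limit read from the data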;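 note: 0% = DMSO with enzyme and substrate and 100% = substrate only without enzyme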
#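 Assay system: isolated STEP enzyme / Timing: 20 min at room temperature, dark / Doses: 20 µM, 1% DMSO / Technique: fluorescence intensity, excitation 480 nm, emission 540 nm / Reagent: fluorogenic phosphatase substrate OMFP at 25 µM final / Measure: percent inhibition scaled to no-enzyme and uninhibited-enzyme controls, plate-pattern corrected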
# NadD inh conf = inhibitors of S. aureus NadD, confirmation, biochemical, colorimetric, single concentration; shares compounds with NadD inh; purified S. aureus NadD, colorimetric enzyme assay; inhibition, % at 20 µM; actives 13% (n = 2,000); AID 624309, 2012; in the data active = inhibition mostly above about 42%, no sharp cut-off; inactive = mostly below about 42%
# * marks the source's active call; other numbers are inactive results; · = no result given. Hits are enriched below; roughly 2.4% of the tested compounds scored in any of these assays.
SMILES,DNMT1 block,LMPTP inh,NadD inh,SUMO1 PPI mod,Scp1 inh,STEP inh,NadD inh conf
COc1ccc(OC)c(CCNC(=O)c2ccc3c(=O)[nH]c4c(C(=O)NC(C)C)sc(=S)n4c3c2)c1,-15,3,33*,11,6,7,13
COc1cc(/C=C(\C#N)c2nc3ccccc3[nH]2)c([N+](=O)[O-])cc1OCc1ccccc1,-10,3,40*,-13,1,2,17
COC(=O)COc1ccc(/C=C2/SC(=O)N(CC(=O)N3CCCC3)C2=O)cc1Br,-1,-1,1,-15,-2,-4,·
COc1ccc(/C=C2\SC(=S)N(C(Cc3ccccc3)C(=O)O)C2=O)cc1 (stereo unspecified),3,0,8,-14,-4,7,·
N#C/C(=C/c1ccc(-c2cccc([N+](=O)[O-])c2)o1)C(=O)Nc1nc(-c2cccs2)cs1,30,3,46*,-13,-1,-1,-9
COc1ccc(Nc2nc(-c3cc4cccc(OC)c4oc3=O)cs2)cc1,9,1,44*,2,-3,1,-4
Cn1ncc(Cl)c1C(=O)NC(=S)Nc1sc2c(c1C#N)CCCCC2,0,5,29*,12,-2,3,3
Nc1ccc2nc(-c3cccc(-c4nc5ccc(N)cc5[nH]4)c3)[nH]c2c1,-8,46,39*,10,-10,18,24
CC1Nc2ncnc(N3CCc4ccccc4C3)c2N(Cc2ccc(Cl)cc2)C1=O (stereo unspecified),-7,0,43*,4,3,-2,11
Cc1ccc2ccccc2[n+]1CCCS(=O)(=O)[O-],4,0,0,-10,18,0,·
Cc1ccc(F)c(C2C3C=CCC(c4cccc(-c5ccc(N(C)C)cc5)c4)C3C(=O)N2Cc2ccccc2)c1 (stereo unspecified),-27,6,43*,-5,5,4,18
CCN(CC)CCOC(=O)c1ccc(N/C=C(/C#N)c2nc(-c3ccc(OC)cc3)cs2)cc1,36,4,32*,81*,11,11,-8
O=Nc1c(-c2ccccc2)[nH]n(-c2ccccc2)c1=O,-3,0,1,-26,-6,0,·
Nc1c(C(=O)Nc2ccccc2)sc2nc(-c3ccco3)ccc12,-22,6,35*,15,8,-3,26
CC(NC(=O)c1c(N)[nH]c(C(=O)c2ccccc2)c1-c1ccccc1Br)c1cccc2ccccc12 (stereo unspecified),·,1,35*,4,·,·,37
Cn1c(=O)c(=O)n(C)c2cc([N+](=O)[O-])c([N+](=O)[O-])cc21,-5,-1,0,-36,0,4,·
Cc1occc1C(=O)Nc1c(Cl)cccc1Cl,2,1,-1,4,-5,-1,·
Cc1ncc(CO)c2c1Oc1nc(-c3ccccc3)nc(SCC(=O)Nc3cccc(O)c3)c1C2,-22,11,43*,-3,-2,2,39*
N#C/C(=C\c1ccc(-c2ccccc2[N+](=O)[O-])o1)C(=O)Nc1nc(-c2cccs2)cs1,28,4,34*,6,-5,0,-5
CCCCN(C(=O)c1ccco1)c1c(N)n(CCC)c(=O)[nH]c1=O,0,1,2,2,22,3,·
CC(C)CCNC(=O)CN(CC1CCCO1)C(=O)CCC(=O)Nc1nccs1 (stereo unspecified),4,0,3,-3,5,-7,·
Cc1ccc(/C=N/NC(=O)CSc2nc3ccccc3c(=O)n2-c2ccccc2C)s1,-22,3,50*,-1,-10,7,34
COc1ccc(/C=C/C(=O)c2nc3ccccc3n2CC(=O)c2ccc(OC)cc2)cc1,-3,3,30*,-6,5,3,25
COC(=O)C1=C(C(=O)OC)[C@@H]2N(C)c3ccccc3[C@@]23C[C@@H](C(=O)OC)N(C(=O)C2CCC2)C3=N1,-1,0,0,7,1,-1,·
CC(C)CC(C(=O)NCC1CCCO1)N(C(=O)Cn1nnc(-c2ccc(F)cc2)n1)c1cccc(C(F)(F)F)c1 (stereo unspecified),5,-1,-3,-2,-13,-2,·
SMILES,DNMT1 block,LMPTP inh,NadD inh,SUMO1 PPI mod,Scp1 inh,STEP inh,NadD inh conf
O=C(COc1ccccc1)Nc1cccc2c1CCCC2,2,1,-4,0,1,6,·
Nc1nnnn1/N=C/c1ccccc1OCc1ccc(Cl)cc1,3,1,0,-1,7,2,·
COc1cccc(-n2c(SCC(=O)Nc3sc4c(c3C(N)=O)CCC4)nc3ccccc3c2=O)c1,-6,2,32*,4,-5,3,-14
O=C(O)c1ccc(-n2ncc3c2/C(=C/c2cccc([N+](=O)[O-])c2)CC3)cc1,6,34,11,-1,45,6,·
O=C(c1ccc(Br)s1)N1CCN(C/C=C/c2ccccc2)CC1,-6,-1,-6,5,-6,-2,·
NC(=O)[C@H]1CC2(CC(c3cccc(NC(=O)CC(c4ccccc4)c4ccccc4)c3)=NO2)CN1C(=O)C(c1ccccc1)c1ccccc1 (stereo partly specified),-23,16,33*,7,-9,0,27
CN(C)C(CNC(=O)C1CC(=O)N(Cc2ccccc2)C1)c1ccccc1 (stereo unspecified),2,-3,-4,2,-2,-1,·
Cn1c2ccccc2c(=O)c2ccc(NCCc3cccs3)cc21,27,14,36*,15,14,0,3
COc1ccc(NC(=O)C2CCN(S(=O)(=O)c3c(C)noc3C)CC2)cc1Cl,-3,0,-3,4,-6,1,·
Nc1ccc(C(=O)Nc2ccc(Nc3ccncc3)cc2)cc1,2,7,-2,40,-14,0,·
